Measured values as given in ChEMBL document CHEMBL1154014, “Discovery of a novel class of 2-mercaptohexanoic acid derivatives as highly active PPARalpha agonists” (Bioorg Med Chem Lett, 2009).
The source made the active and inactive calls. The calls are words filed in the database; no cut-off is given here.

What follows are compounds tested against T1, Peroxisome proliferator-activated receptor delta (Homo sapiens) (UniProt Q03181) (assay: Agonist activity at human PPARbeta expressed in african green monkey COS7 cells at 10 uM by Gal4 transactivation assay). Settings: COS-7.
T1 sequence (whole entry): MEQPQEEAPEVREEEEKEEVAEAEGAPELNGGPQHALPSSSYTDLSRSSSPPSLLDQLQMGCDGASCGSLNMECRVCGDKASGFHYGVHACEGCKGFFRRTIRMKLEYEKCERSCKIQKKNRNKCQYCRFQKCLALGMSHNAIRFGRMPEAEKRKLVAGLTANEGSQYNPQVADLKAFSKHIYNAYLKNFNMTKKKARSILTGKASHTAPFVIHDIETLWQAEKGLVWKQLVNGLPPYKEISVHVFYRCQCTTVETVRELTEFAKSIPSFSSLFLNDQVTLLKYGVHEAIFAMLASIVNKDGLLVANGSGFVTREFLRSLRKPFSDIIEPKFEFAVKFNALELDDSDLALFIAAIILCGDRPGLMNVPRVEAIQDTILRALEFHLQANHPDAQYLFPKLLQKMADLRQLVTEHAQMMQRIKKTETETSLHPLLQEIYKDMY
Assay type: functional, cell-based

Row | Activity | SMILES
1 | inactive | CCCC/C(=C\c1ccc(OCCCOc2cccc(C)c2C)cc1)C(=O)O
2 | inactive | CCCCC(Sc1ccc(OCCCOc2ccc(-c3ccccc3)cc2)cc1)C(=O)O (configuration not stated)
3 | inactive | CCCCC(Sc1ccc(OCCCOc2cccc(C(F)(F)F)c2)cc1)C(=O)O (configuration not stated)
4 | inactive | CCCCC(Sc1ccc(OCCCOc2ccc(C)c(C)c2)cc1)C(=O)O (configuration not stated)
5 | inactive | CCCCC(Sc1ccc(OCCCOc2cccc3c2CCCC3)cc1)C(=O)O (configuration not stated)
6 | inactive | CCCCC(Sc1ccc(OCCCOc2cccc(C(C)C)c2)cc1)C(=O)O (configuration not stated)
7 | inactive | CCCCC(Sc1ccc(OCCCOc2ccccc2OC)cc1)C(=O)O (configuration not stated)
8 | inactive | CCCCC(Sc1ccc(OCCCOc2ccc3ncccc3c2)cc1)C(=O)O (configuration not stated)

The compounds below were run against T2, Peroxisome proliferator-activated receptor alpha (Homo sapiens) (UniProt Q07869) (assay: Agonist activity at human PPARalpha expressed in african green monkey COS7 cells at 10 uM by Gal4 transactivation assay). Settings: COS-7.
T2 sequence (whole entry): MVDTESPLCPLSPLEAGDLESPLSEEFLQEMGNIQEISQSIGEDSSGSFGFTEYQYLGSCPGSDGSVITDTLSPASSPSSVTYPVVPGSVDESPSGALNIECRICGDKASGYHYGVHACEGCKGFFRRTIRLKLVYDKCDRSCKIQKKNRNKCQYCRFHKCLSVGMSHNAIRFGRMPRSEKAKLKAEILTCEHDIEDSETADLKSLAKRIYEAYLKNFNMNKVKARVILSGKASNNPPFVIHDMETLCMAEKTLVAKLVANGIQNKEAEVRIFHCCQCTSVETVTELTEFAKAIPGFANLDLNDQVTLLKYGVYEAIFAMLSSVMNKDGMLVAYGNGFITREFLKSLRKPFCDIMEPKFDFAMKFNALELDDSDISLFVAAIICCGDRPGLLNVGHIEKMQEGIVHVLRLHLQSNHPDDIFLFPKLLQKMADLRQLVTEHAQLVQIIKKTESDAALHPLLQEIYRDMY
Assay type: functional, cell-based

Row | Activity | SMILES
9 | inactive | CCCC/C(=C\c1ccc(OCCCOc2cccc(C)c2C)cc1)C(=O)O

Each compound was assayed against T3, Peroxisome proliferator-activated receptor alpha (Homo sapiens, UniProt Q07869) (assay: Agonist activity at human PPARalpha expressed in african green monkey COS7 cells by Gal4 transactivation assay). Settings: not given.
T3 sequence (Q07869 whole entry): T2 sequence (whole entry)
Assay type: functional, cell-based, COS-7
In short: (§1)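 COS7 cells were grown in DMEM with FCS, sodium pyruvate and penicillin/streptomycin at 37 °C, 5% CO2, and seeded at 30,000 cells/well the day before transfection. They were lipofected with pFR-Luc, pRL-SV40 and the Gal4-hPPAR-LBD plasmid of each subtype. After 5 h, cells received serum-free DMEM with 0.1% DMSO plus compound, incubated overnight, then Dual-Glo luciferase read-out. Triplicate wells, ≥3 independent experiments; EC50 from mean values.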

Row | EC50 | SMILES
10 | 0.085 µM | CCCCC(Sc1ccc(OCCCOc2ccc(C)cc2)cc1)C(=O)O (configuration not stated)
11 | 0.6 µM | Cc1cccc(OCCCOc2ccc(SCC(=O)O)cc2)c1C
12 | 0.11 µM | CCCCC(Sc1ccc(OCCCOc2ccc(-c3ccccc3)cc2)cc1)C(=O)O (configuration not stated)
13 | 0.025 µM | CCCCC(Sc1ccc(OCCCOc2cccc(C(F)(F)F)c2)cc1)C(=O)O (configuration not stated)
14 | 13.8 µM | Cc1cccc(OCCCOc2ccc(CCC(=O)O)cc2)c1C
15 | 0.021 µM | CCCCC(Sc1ccc(OCCCOc2ccc(C)c(C)c2)cc1)C(=O)O (configuration not stated)
16 | 0.19 µM | CCCCC(Sc1ccc(OCCCOc2cccc3c2CCCC3)cc1)C(=O)O (configuration not stated)
17 | 0.15 µM | CCCCC(Sc1ccc(OCCCOc2cccc(C(C)C)c2)cc1)C(=O)O (configuration not stated)
18 | 0.55 µM | CCCCC(Sc1ccc(OCCCOc2ccccc2OC)cc1)C(=O)O (configuration not stated)
19 | 0.22 µM | CCCCC(Sc1ccc(OCCCOc2ccc3ncccc3c2)cc1)C(=O)O (configuration not stated)

These compounds were tested against T4, Peroxisome proliferator-activated receptor gamma (Homo sapiens) (UniProt P37231) (assay: Agonist activity at human PPARgamma expressed in african green monkey COS7 cells at 10 uM by Gal4 transactivation assay). Settings: COS-7.
T4 sequence (whole entry): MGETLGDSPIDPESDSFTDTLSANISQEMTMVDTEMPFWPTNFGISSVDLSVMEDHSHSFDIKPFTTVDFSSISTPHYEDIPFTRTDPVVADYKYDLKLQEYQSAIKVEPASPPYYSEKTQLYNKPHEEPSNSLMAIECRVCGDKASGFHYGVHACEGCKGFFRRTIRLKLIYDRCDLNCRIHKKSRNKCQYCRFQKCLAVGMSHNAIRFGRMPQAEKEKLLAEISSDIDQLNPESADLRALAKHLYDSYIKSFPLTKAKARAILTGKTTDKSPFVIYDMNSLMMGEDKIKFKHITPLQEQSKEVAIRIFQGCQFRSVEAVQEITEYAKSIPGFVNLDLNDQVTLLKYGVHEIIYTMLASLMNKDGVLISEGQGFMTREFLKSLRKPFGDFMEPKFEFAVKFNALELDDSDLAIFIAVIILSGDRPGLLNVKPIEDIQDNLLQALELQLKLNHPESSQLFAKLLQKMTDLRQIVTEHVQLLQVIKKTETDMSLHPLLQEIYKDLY
Assay type: functional, cell-based

Row | Activity | SMILES
20 | inactive | CCCC/C(=C\c1ccc(OCCCOc2cccc(C)c2C)cc1)C(=O)O

Each compound was assayed against T2, Peroxisome proliferator-activated receptor alpha (Homo sapiens) (assay: Agonist activity at human PPARalpha expressed in african green monkey COS7 cells at 1 uM by Gal4 transactivation assay relative to GW-7647). Settings: COS-7.
Assay type: functional, cell-based

Row | Activity | SMILES
21 | 91% | CCCCC(Sc1ccc(OCCCOc2ccc(C)cc2)cc1)C(=O)O (configuration not stated)
22 | 81% | Cc1cccc(OCCCOc2ccc(SCC(=O)O)cc2)c1C
23 | 125% | CCCCC(Sc1ccc(OCCCOc2ccc(-c3ccccc3)cc2)cc1)C(=O)O (configuration not stated)
24 | 75% | CCCCC(Sc1ccc(OCCCOc2cccc(C(F)(F)F)c2)cc1)C(=O)O (configuration not stated)
25 | 63% | Cc1cccc(OCCCOc2ccc(CCC(=O)O)cc2)c1C
26 | 72% | CCCCC(Sc1ccc(OCCCOc2ccc(C)c(C)c2)cc1)C(=O)O (configuration not stated)
27 | 101% | CCCCC(Sc1ccc(OCCCOc2cccc3c2CCCC3)cc1)C(=O)O (configuration not stated)
28 | 98% | CCCCC(Sc1ccc(OCCCOc2cccc(C(C)C)c2)cc1)C(=O)O (configuration not stated)
29 | 92% | CCCCC(Sc1ccc(OCCCOc2ccccc2OC)cc1)C(=O)O (configuration not stated)
30 | 95% | CCCCC(Sc1ccc(OCCCOc2ccc3ncccc3c2)cc1)C(=O)O (configuration not stated)

What follows are compounds tested against T1, Peroxisome proliferator-activated receptor delta (Homo sapiens) (assay: Agonist activity at human PPARbeta expressed in african green monkey COS7 cells at 1 uM by Gal4 transactivation assay relative to L165041). Settings: COS-7.
Assay type: functional, cell-based

Row | Activity | SMILES
31 | 52% | Cc1cccc(OCCCOc2ccc(SCC(=O)O)cc2)c1C
32 | 72% | Cc1cccc(OCCCOc2ccc(CCC(=O)O)cc2)c1C

These compounds were tested against T5, Peroxisome proliferator-activated receptor gamma (Homo sapiens, UniProt P37231) (assay: Agonist activity at human PPARgamma expressed in african green monkey COS7 cells by Gal4 transactivation assay). Settings: not given.
T5 sequence (P37231 whole entry): T4 sequence (whole entry)
Assay type: functional, cell-based, COS-7
In short: as §1

Row | EC50 | SMILES
33 | 0.93 µM | CCCCC(Sc1ccc(OCCCOc2ccc(C)cc2)cc1)C(=O)O (configuration not stated)
34 | 3.8 µM | Cc1cccc(OCCCOc2ccc(SCC(=O)O)cc2)c1C
35 | 0.54 µM | CCCCC(Sc1ccc(OCCCOc2ccc(-c3ccccc3)cc2)cc1)C(=O)O (configuration not stated)
36 | 4.6 µM | CCCCC(Sc1ccc(OCCCOc2cccc(C(F)(F)F)c2)cc1)C(=O)O (configuration not stated)
37 | 15.7 µM | Cc1cccc(OCCCOc2ccc(CCC(=O)O)cc2)c1C
38 | 3.5 µM | CCCCC(Sc1ccc(OCCCOc2ccc(C)c(C)c2)cc1)C(=O)O (configuration not stated)
39 | 8.1 µM | CCCCC(Sc1ccc(OCCCOc2cccc3c2CCCC3)cc1)C(=O)O (configuration not stated)
40 | 5.3 µM | CCCCC(Sc1ccc(OCCCOc2cccc(C(C)C)c2)cc1)C(=O)O (configuration not stated)
41 | 1.6 µM | CCCCC(Sc1ccc(OCCCOc2ccccc2OC)cc1)C(=O)O (configuration not stated)
42 | 1.3 µM | CCCCC(Sc1ccc(OCCCOc2ccc3ncccc3c2)cc1)C(=O)O (configuration not stated)

The compounds below were run against T6, Peroxisome proliferator-activated receptor delta (Homo sapiens, UniProt Q03181) (assay: Agonist activity at human PPARbeta expressed in african green monkey COS7 cells by Gal4 transactivation assay). Settings: not given.
T6 sequence (Q03181 whole entry): T1 sequence (whole entry)
Assay type: functional, cell-based, COS-7
In short: as §1

Row | EC50 | SMILES
43 | 1.4 µM | Cc1cccc(OCCCOc2ccc(SCC(=O)O)cc2)c1C
44 | 11.2 µM | Cc1cccc(OCCCOc2ccc(CCC(=O)O)cc2)c1C

The compounds below were run against T4, Peroxisome proliferator-activated receptor gamma (Homo sapiens) (assay: Agonist activity at human PPARgamma expressed in african green monkey COS7 cells at 1 uM by Gal4 transactivation assay relative to pioglitazone). Settings: COS-7.
Assay type: functional, cell-based

Row | Activity | SMILES
45 | 87% | CCCCC(Sc1ccc(OCCCOc2ccc(C)cc2)cc1)C(=O)O (configuration not stated)
46 | 77% | Cc1cccc(OCCCOc2ccc(SCC(=O)O)cc2)c1C
47 | 108% | CCCCC(Sc1ccc(OCCCOc2ccc(-c3ccccc3)cc2)cc1)C(=O)O (configuration not stated)
48 | 68% | CCCCC(Sc1ccc(OCCCOc2cccc(C(F)(F)F)c2)cc1)C(=O)O (configuration not stated)
49 | 54% | Cc1cccc(OCCCOc2ccc(CCC(=O)O)cc2)c1C
50 | 61% | CCCCC(Sc1ccc(OCCCOc2ccc(C)c(C)c2)cc1)C(=O)O (configuration not stated)
51 | 107% | CCCCC(Sc1ccc(OCCCOc2cccc3c2CCCC3)cc1)C(=O)O (configuration not stated)
52 | 91% | CCCCC(Sc1ccc(OCCCOc2cccc(C(C)C)c2)cc1)C(=O)O (configuration not stated)
53 | 85% | CCCCC(Sc1ccc(OCCCOc2ccccc2OC)cc1)C(=O)O (configuration not stated)
54 | 49% | CCCCC(Sc1ccc(OCCCOc2ccc3ncccc3c2)cc1)C(=O)O (configuration not stated)

Each compound was assayed against T1, Peroxisome proliferator-activated receptor delta (Homo sapiens) (assay: Agonist activity at human PPARbeta expressed in african green monkey COS7 cells at 10 uM by Gal4 transactivation assay relative to L165041). Settings: COS-7.
Assay type: functional, cell-based

Row | Activity | SMILES
55 | 31% | CCCCC(Sc1ccc(OCCCOc2ccc(C)cc2)cc1)C(=O)O (configuration not stated)

The compounds below were run on COS-7 (assay: Selectivity ratio of EC50 for human PPARgamma to EC50 for human PPARalpha expressed in african green monkey COS7 cells). Settings: not given.
Assay type: cell-based

Row | SMILES | Ratio EC50
56 | CCCCC(Sc1ccc(OCCCOc2ccc(-c3ccccc3)cc2)cc1)C(=O)O (configuration not stated) | 5
57 | CCCCC(Sc1ccc(OCCCOc2ccc3ncccc3c2)cc1)C(=O)O (configuration not stated) | 6
